Source: ChEMBL document CHEMBL5649170, “Sustained microglial depletion with CSF1R inhibitor impairs parenchymal plaque development in an Alzheimer's disease model” (Nat Commun, 2019)
The source made the active and inactive calls. The rule behind the calls is not given here.

Key:
[1] = target: T1, Macrophage colony-stimulating factor 1 receptor (Mus musculus) (UniProt P09581); assay: In vivo inhibition of CSF1R in 5XFAD mouse assessed as reduction in plaque pathology in […] cortex at 600 ppm administered as rodent chow starting from 1.5 months and measured after 5 months by immunolabeling based confocal microscopic analysis; conditions: route po, time 3.5 months
T1 sequence (whole entry): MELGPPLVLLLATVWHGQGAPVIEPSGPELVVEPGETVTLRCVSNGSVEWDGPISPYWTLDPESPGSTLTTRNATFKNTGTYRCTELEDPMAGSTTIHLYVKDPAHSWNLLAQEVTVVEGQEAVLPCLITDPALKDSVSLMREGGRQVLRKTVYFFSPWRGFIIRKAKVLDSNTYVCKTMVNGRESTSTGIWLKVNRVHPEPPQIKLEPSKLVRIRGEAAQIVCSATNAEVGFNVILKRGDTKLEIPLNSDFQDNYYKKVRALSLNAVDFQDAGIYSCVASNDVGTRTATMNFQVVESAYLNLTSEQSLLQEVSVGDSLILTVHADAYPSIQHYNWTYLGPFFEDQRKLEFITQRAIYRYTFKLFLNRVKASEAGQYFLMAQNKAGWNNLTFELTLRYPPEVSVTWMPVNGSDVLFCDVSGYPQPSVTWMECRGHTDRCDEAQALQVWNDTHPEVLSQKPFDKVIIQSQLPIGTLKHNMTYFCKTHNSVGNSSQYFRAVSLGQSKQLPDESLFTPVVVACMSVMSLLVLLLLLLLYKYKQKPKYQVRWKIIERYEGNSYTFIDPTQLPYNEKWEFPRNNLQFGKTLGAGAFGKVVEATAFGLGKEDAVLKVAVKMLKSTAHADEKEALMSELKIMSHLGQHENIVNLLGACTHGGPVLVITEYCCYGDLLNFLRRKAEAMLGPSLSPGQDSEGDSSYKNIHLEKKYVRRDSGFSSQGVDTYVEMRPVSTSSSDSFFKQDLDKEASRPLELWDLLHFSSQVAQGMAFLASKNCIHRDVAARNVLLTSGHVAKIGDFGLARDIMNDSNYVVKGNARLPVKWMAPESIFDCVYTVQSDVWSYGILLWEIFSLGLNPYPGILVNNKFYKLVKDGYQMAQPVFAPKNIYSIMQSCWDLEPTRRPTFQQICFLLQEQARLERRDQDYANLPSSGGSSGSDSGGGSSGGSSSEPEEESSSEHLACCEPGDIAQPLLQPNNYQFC

[2] = target: Inhibitor of nuclear factor kappa-B kinase subunit beta (Homo sapiens, UniProt O14920); assay: Inhibition of IKBKB (unknown origin)
[3] = Effect on Cst7 gene expression in 5XFAD mouse thalamus at 1200 ppm administered as rodent chow starting from 1.5 months and measured after 7 months by RNA-Seq analysis (reference value: 9.686 to 22.113 RPKM); type: functional; conditions: route po, time 5.5 months, 4015 h
Aurora kinase B = Aurora kinase B (Homo sapiens, UniProt Q96GD4); assay: Inhibition of AURKB (unknown origin)
Mus musculus [4] = assay: Antialzheimer activity in 5XFAD mouse assessed as number of Iba positive cells per FOV in microglia at 1200 ppm administered as rodent chow for 3 days by DAPI staining based immunolabeling analysis (reference value: 119 to 154); type: functional; conditions: route po, time 3 day
Mus musculus [5] = assay: Antialzheimer activity in 5XFAD mouse assessed as amyloidbeta42 level in detergent insoluble cortex fraction measured per microgram protein at 1200 ppm administered as rodent chow starting from 1.5 months and measured after 4 months by ELISA (reference value: 184693 to 3485624 pg); type: functional; conditions: route po, time 2.5 months, 1825 h
In short: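 PLX5622 at 1200 ppm in chow given to 5xFAD mice from 1.5 months to 4 or 7 months of age; cortex and thalamus homogenized in TPER (detergent-soluble), pellets re-homogenized in 70% formic acid and spun 100,000 g, 1 h, 4 °C (insoluble); protein by Bradford/Lowry; Aβ species measured by Meso Scale electrochemiluminescence immunoassay, normalized to protein; n = 7–8 per group at 7 months.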

[6] = Effect on Ctsd gene expression in wild type mouse thalamus at 1200 ppm administered as rodent chow starting from 1.5 months and measured after 7 months by RNA-Seq analysis (reference value: 123.974 to 159.747 RPKM); type: functional; conditions: route po, time 5.5 months, 4015 h
SRSF protein kinase 1 = SRSF protein kinase 1 (Homo sapiens, UniProt Q96SB4); assay: Inhibition of SRPK1 (unknown origin)
[7] = Effect on Spi1 gene expression in wild type mouse thalamus at 1200 ppm administered as rodent chow starting from 1.5 months and measured after 7 months by RNA-Seq analysis (reference value: 1.161 to 2.277 RPKM); type: functional; conditions: route po, time 5.5 months, 4015 h
[8] = Effect on Ctsz gene expression in wild type mouse cortex at 1200 ppm administered as rodent chow starting from 1.5 months and measured after 7 months by RNA-Seq analysis (reference value: 12.903 to 16.267 RPKM); type: functional; conditions: route po, time 5.5 months, 4015 h
[9] = Toxicity in wildtype mouse assessed as proportion of time spent freezing at 1200 ppm administered as rodent chow for 10 to 24 weeks by […] (reference value: 0.10 to 0.53); conditions: in vivo, po, time 10-24 weeks
Mus musculus [10] = assay: Antialzheimer activity in 5XFAD mouse assessed as percent change in claudin-5 intensity of Thio-S negative thalamus at 1200 ppm administered as rodent chow starting from 1.5 months and measured after 4 months by immunolabeling analysis relative to control; type: functional; conditions: route po, time 2.5 months, 1825 h
Mus musculus [11] = assay: Prevention of Cx3cr1 gene upregulation in 5XFAD mouse hippocampus at 1200 ppm administered as rodent chow starting from 1.5 months and measured after 7 months by Nanostring analysis; type: functional, tissue-based; conditions: route po, time 5.5 months
[12] = Toxicity in wildtype mouse assessed as time spent in open arm at 1200 ppm administered as rodent chow for 10 to 24 weeks by Elevated plus maze test (reference value: 8.7 to 179.9 sec); conditions: in vivo, po, time 10-24 weeks
[13] = Toxicity in wildtype mouse assessed as number of open arm entries at 1200 ppm administered as rodent chow for 10 to 24 weeks by Elevated plus maze test (reference value: 7 to 29); conditions: in vivo, po, time 10-24 weeks
[14] = Toxicity in wildtype mouse assessed as time to locate platform at 1200 ppm administered as rodent chow for 10 to 24 weeks by Morris water maze test (reference value: 3.195 to 56.218 sec); conditions: in vivo, po, time 10-24 weeks
[15] = target: Casein kinase I isoform gamma-2 (Homo sapiens, UniProt P78368); assay: Inhibition of CSNK1G2 (unknown origin)
[16] = target: Interleukin-1 receptor-associated kinase 4 (Homo sapiens, UniProt Q9NWZ3); assay: Inhibition of IRAK4 (unknown origin)
[17] = Effect on Cx3cr1 gene expression in wild type mouse hippocampus at 1200 ppm administered as rodent chow starting from 1.5 months and measured after 7 months by RNA-Seq analysis (reference value: 9.911 to 12.014 RPKM); type: functional; conditions: route po, time 5.5 months, 4015 h

Sequence of Aurora kinase B (Q96GD4 whole entry): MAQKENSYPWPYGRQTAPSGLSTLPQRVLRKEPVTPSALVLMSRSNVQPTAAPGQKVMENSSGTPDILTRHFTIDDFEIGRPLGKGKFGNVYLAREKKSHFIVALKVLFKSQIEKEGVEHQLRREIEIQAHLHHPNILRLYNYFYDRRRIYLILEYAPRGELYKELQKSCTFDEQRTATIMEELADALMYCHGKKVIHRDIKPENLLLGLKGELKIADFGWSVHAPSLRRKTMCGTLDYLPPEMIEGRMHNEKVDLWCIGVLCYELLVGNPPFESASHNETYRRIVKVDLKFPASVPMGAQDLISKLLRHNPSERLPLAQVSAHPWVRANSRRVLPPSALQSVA
Sequence of SRSF protein kinase 1 (Q96SB4 whole entry): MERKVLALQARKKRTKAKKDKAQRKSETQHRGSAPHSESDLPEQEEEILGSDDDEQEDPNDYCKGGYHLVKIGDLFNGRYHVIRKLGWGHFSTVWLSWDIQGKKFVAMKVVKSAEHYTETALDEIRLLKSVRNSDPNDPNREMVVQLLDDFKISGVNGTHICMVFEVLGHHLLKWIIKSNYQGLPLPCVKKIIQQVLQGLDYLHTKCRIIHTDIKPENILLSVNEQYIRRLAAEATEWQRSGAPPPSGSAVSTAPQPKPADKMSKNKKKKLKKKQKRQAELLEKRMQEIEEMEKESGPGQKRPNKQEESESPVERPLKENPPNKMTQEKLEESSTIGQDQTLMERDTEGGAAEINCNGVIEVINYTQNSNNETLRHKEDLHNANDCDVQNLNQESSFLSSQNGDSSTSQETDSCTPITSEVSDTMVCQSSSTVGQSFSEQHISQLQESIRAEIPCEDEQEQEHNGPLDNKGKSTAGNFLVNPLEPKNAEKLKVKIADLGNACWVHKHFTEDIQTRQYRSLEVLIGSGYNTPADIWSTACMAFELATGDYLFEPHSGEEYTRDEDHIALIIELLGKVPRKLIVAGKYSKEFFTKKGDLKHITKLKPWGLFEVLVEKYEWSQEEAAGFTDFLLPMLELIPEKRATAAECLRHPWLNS
Sequence of Interleukin-1 receptor-associated kinase 4 (Q9NWZ3 whole entry): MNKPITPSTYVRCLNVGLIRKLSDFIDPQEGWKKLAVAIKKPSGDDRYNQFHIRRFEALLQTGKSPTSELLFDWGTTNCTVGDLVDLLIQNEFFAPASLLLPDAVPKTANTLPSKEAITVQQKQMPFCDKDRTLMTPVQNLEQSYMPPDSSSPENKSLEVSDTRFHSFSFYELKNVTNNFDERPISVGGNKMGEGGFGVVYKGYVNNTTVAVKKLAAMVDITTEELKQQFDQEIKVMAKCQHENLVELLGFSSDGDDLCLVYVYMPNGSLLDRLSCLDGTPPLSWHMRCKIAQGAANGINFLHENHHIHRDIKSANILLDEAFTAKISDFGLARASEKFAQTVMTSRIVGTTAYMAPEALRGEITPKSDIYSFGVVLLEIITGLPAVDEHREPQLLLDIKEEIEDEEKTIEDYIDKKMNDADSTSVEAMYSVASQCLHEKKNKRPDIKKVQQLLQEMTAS
Sequence of Inhibitor of nuclear factor kappa-B kinase subunit beta (O14920 whole entry): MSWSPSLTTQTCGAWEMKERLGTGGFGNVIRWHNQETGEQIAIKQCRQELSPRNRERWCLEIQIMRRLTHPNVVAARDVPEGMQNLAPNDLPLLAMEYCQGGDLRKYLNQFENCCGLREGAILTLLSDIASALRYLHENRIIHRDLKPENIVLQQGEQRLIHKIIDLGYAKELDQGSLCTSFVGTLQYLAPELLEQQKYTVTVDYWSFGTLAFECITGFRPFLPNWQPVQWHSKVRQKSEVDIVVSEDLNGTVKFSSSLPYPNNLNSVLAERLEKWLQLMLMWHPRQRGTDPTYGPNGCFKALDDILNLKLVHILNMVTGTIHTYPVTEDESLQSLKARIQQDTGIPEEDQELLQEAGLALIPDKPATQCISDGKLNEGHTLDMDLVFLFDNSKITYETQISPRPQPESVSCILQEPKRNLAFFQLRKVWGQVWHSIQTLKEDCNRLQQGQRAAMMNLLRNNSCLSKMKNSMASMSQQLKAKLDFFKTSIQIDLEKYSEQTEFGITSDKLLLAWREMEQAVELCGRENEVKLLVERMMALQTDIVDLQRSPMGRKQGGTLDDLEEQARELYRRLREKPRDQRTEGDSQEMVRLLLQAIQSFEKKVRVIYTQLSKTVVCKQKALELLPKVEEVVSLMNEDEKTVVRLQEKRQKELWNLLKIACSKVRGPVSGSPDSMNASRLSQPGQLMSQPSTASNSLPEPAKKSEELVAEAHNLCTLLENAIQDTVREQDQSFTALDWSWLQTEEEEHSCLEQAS
Sequence of Casein kinase I isoform gamma-2 (P78368 whole entry, canonical isoform): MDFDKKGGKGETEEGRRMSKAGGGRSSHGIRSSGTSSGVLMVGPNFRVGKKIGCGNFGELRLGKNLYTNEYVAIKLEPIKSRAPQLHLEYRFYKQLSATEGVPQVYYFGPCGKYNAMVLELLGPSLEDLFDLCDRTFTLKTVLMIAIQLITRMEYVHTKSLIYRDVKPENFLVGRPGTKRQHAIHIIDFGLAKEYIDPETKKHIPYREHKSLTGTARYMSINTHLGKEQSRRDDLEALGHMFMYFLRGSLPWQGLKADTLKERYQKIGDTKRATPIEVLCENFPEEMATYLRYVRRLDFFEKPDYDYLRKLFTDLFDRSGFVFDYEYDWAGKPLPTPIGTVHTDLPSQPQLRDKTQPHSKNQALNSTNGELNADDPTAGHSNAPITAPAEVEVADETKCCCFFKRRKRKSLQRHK

Row | Compound | inhibition [1] | IC50 [2] | Activity [3] | IC50 (Aurora kinase B) | Activity (Mus musculus [4]) | Activity (Mus musculus [5]) | Activity [6] | IC50 (SRSF protein kinase 1) | Activity [7] | Activity [8] | Activity [9] | Activity (Mus musculus [10]) | Activity (Mus musculus [11]) | Time [12] | Activity [13] | Time [14] | IC50 [15] | IC50 [16] | Activity [17]
1 | FC(F)(F)c1ccc(CNc2ccc(Cc3c[nH]c4ncc(Cl)cc34)cn2)cn1 [PEXIDARTINIB] | Active | – | – | – | – | – | – | – | – | – | – | – | – | – | – | – | – | – | –
2 | COc1ncc(F)cc1CNc1ccc(Cc2c[nH]c3ncc(C)cc23)c(F)n1 [PLX-5622] | – | > 1000 nM | 0.096 RPKM | > 1000 nM | 1 | 14098.06 pg | 100.931 RPKM | > 1000 nM | 0 RPKM | 11.205 RPKM | 0.13 | 91.327% | Active | 11.9 s | 6 | 6.755 s | > 1000 nM | > 1000 nM | 0.074 RPKM
